From ChEMBL document CHEMBL5335797, “Design, Synthesis, and Evaluation of New 1H-Benzo[d]imidazole Based PqsR Inhibitors as Adjuvant Therapy for Pseudomonas aeruginosa Infections” (J Med Chem, 2024)
Activity calls are given as the source filed them. No cut-off for these calls is given here.

How the values were obtained:
Pseudomonas aeruginosa [1] = experiment: Inhibition of Pseudomonas aeruginosa pqsA-lux complex expressed in Pseudomonas aeruginosa PA14 at 10 uM by bioluminescent reporter assay
How it was run: (§1)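 Reporter strains PAO1-L and PA14 carrying chromosomal mCTX::PpqsA-lux, grown in LB at 37 °C. Inhibition read as reduced luminescence. Single-point screen at 10 μM from 10 mM DMSO stock; dose–response curves in both strains; mean ± SD, n = 2.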

Pseudomonas aeruginosa [2] = experiment: Inhibition of Pseudomonas aeruginosa pqsA-lux complex expressed in Pseudomonas aeruginosa PAO1-L at 10 uM by bioluminescent reporter assay; how it was run: as §1
[3] = target: T1, Transcriptional regulator MvfR (Pseudomonas aeruginosa PA14) (UniProt A0A072ZLE6); experiment: Antagonist activity at PqsR in wild-type Pseudomonas aeruginosa PAO1-L assessed as inhibition of pyocyanin level at 3 times IC50 incubated for 16 hrs by absorbance based assay relative to control; conditions: filed as antagonist
T1 sequence (whole entry): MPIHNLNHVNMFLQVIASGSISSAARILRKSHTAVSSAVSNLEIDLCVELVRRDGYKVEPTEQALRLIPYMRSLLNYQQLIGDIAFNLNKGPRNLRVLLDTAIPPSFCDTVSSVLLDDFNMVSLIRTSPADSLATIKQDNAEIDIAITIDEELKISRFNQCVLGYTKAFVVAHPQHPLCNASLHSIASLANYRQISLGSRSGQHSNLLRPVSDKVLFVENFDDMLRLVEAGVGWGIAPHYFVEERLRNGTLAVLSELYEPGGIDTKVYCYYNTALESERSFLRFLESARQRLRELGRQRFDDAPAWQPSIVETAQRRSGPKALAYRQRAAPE

A549 = experiment: Cytotoxicity against human A549 cells assessed as cell viability upto 100 uM incubated for 24 hrs by resazurin reduction assay; assay type: toxicity, cell-based; conditions: a549, 24 h
How it was run: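 A549 cells in DMEM with 10% FBS and 1% PSN, seeded at 1 × 10^4 cells/well. Compound at 1, 50 and 100 μM in sextuplicate, 24 h at 37 °C and 5% CO2. Vehicle control 1% DMSO; positive control 100 μM K2Cr2O7. Alamar blue added for 4–6 h, fluorescence read at ex 510/em 590 nm, normalized to DMSO.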

[4] = Inhibition of Pseudomonas aeruginosa pqsA-lux complex expressed in Pseudomonas aeruginosa PA14 by bioluminescent reporter assay; how it was run: as §1
[5] = Inhibition of Pseudomonas aeruginosa pqsA-lux complex expressed in Pseudomonas aeruginosa PAO1-L by bioluminescent reporter assay; how it was run: as §1
[6] = target: T1, Transcriptional regulator MvfR (Pseudomonas aeruginosa PA14); experiment: Antagonist activity at PqsR in Pseudomonas aeruginosa LESB58 clinical isolate assessed as reduction in AQ level at 0.2 uM by LCMS/MS analysis; conditions: filed as antagonist
[7] = target: T1, Transcriptional regulator MvfR (Pseudomonas aeruginosa PA14); experiment: Antagonist activity at PqsR in Pseudomonas aeruginosa IPCD1451 clinical isolate assessed as inhibition of pyocyanin level at 200 nM incubated for 16 hrs by absorbance based assay
[8] = target: T1, Transcriptional regulator MvfR (Pseudomonas aeruginosa PA14); experiment: Antagonist activity at PqsR in wild-type Pseudomonas aeruginosa PAO1-L assessed as reduction in HHQ level at 0.2 uM by LCMS/MS analysis; conditions: filed as antagonist
[9] = target: T1, Transcriptional regulator MvfR (Pseudomonas aeruginosa PA14); experiment: Antagonist activity at PqsR in wild-type Pseudomonas aeruginosa PA14 assessed as reduction in PQS level at 0.2 uM by LCMS/MS analysis; conditions: filed as antagonist
[10] = target: T1, Transcriptional regulator MvfR (Pseudomonas aeruginosa PA14); experiment: Antagonist activity at PqsR in wild-type Pseudomonas aeruginosa PA14 assessed as reduction in HHQ level at 0.2 uM by LCMS/MS analysis; conditions: filed as antagonist
[11] = target: T1, Transcriptional regulator MvfR (Pseudomonas aeruginosa PA14); experiment: Antagonist activity at PqsR in Pseudomonas aeruginosa IPCD1350 clinical isolate assessed as inhibition of pyocyanin level at 200 nM incubated for 16 hrs by absorbance based assay; conditions: filed as antagonist
[12] = target: T1, Transcriptional regulator MvfR (Pseudomonas aeruginosa PA14); experiment: Antagonist activity at PqsR in Pseudomonas aeruginosa IPCD1451 clinical isolate assessed as reduction in HQNO level at 0.2 uM by LCMS/MS analysis
[13] = target: T1, Transcriptional regulator MvfR (Pseudomonas aeruginosa PA14); experiment: Antagonist activity at PqsR in wild-type Pseudomonas aeruginosa PAO1-L assessed as reduction in PQS level at 0.2 uM by LCMS/MS analysis; conditions: filed as antagonist
[14] = target: T1, Transcriptional regulator MvfR (Pseudomonas aeruginosa PA14); experiment: Antagonist activity at PqsR in Pseudomonas aeruginosa LESB58 clinical isolate assessed as inhibition of pyocyanin level at 200 nM incubated for 16 hrs by absorbance based assay; conditions: filed as antagonist
[15] = target: T1, Transcriptional regulator MvfR (Pseudomonas aeruginosa PA14); experiment: Antagonist activity at PqsR in Pseudomonas aeruginosa IPCD48 clinical isolate assessed as inhibition of pyocyanin level at 200 nM incubated for 16 hrs by absorbance based assay; conditions: filed as antagonist
[16] = target: T1, Transcriptional regulator MvfR (Pseudomonas aeruginosa PA14); experiment: Antagonist activity at PqsR in wild-type Pseudomonas aeruginosa PA14 assessed as inhibition of pyocyanin level at 200 nM incubated for 16 hrs by absorbance based assay; conditions: filed as antagonist
Pseudomonas aeruginosa [17] = experiment: Inhibition of biofilm formation in GFP-labeled Pseudomonas aeruginosa PAO1-L at 1 uM incubated for 16 hrs by PI staining based confocal laser scanning microscopy; assay type: functional, organism-based
How it was run: (§2)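 GFP-tagged strain (pMMG) grown in RPMI-1640 with 20 mM glucose and 2 μM FeCl3. Seeded at OD600 0.01 on glass coverslips, static 1.5 h at 37 °C. Compound added at 1 μM, then shaken at 60 rpm and 37 °C for 16 h. Tobramycin 100 μg/mL plus propidium iodide 2 μM for a further 2 or 6 h. CLSM, 5 random z-stacks per coverslip.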

[18] = target: T1, Transcriptional regulator MvfR (Pseudomonas aeruginosa PA14); experiment: Antagonist activity at PqsR in Pseudomonas aeruginosa IPCD1331 clinical isolate assessed as inhibition of pyocyanin level at 200 nM incubated for 16 hrs by absorbance based assay; conditions: filed as antagonist
[19] = target: T1, Transcriptional regulator MvfR (Pseudomonas aeruginosa PA14); experiment: Antagonist activity at PqsR in Pseudomonas aeruginosa IPCD48 clinical isolate assessed as reduction in PQS level at 0.2 uM by LCMS/MS analysis; conditions: filed as antagonist
[20] = target: T1, Transcriptional regulator MvfR (Pseudomonas aeruginosa PA14); experiment: Antagonist activity at PqsR in wild-type Pseudomonas aeruginosa PA14 assessed as reduction in HQNO level at 0.2 uM by LCMS/MS analysis relative to control; parameters: scale not given: the % may be the effect or the level left
[21] = target: T1, Transcriptional regulator MvfR (Pseudomonas aeruginosa PA14); experiment: Antagonist activity at PqsR in Pseudomonas aeruginosa IPCD48 clinical isolate assessed as reduction in HQNO level at 0.2 uM by LCMS/MS analysis relative to control; parameters: scale not given: the % may be the effect or the level left
[22] = target: T1, Transcriptional regulator MvfR (Pseudomonas aeruginosa PA14); experiment: Antagonist activity at PqsR in wild-type Pseudomonas aeruginosa PAO1-L assessed as inhibition of pyocyanin level at 200 nM incubated for 16 hrs by absorbance based assay; conditions: filed as antagonist
[23] = target: T1, Transcriptional regulator MvfR (Pseudomonas aeruginosa PA14); experiment: Antagonist activity at PqsR in Pseudomonas aeruginosa IPCD1331 clinical isolate assessed as reduction in HHQ level at 0.2 uM by LCMS/MS analysis
[24] = target: T1, Transcriptional regulator MvfR (Pseudomonas aeruginosa PA14); experiment: Antagonist activity at PqsR in Pseudomonas aeruginosa IPCD1331 clinical isolate assessed as reduction in PQS level at 0.2 uM by LCMS/MS analysis
[25] = target: T1, Transcriptional regulator MvfR (Pseudomonas aeruginosa PA14); experiment: Antagonist activity at PqsR in Pseudomonas aeruginosa IPCD48 clinical isolate assessed as reduction in HHQ level at 0.2 uM by LCMS/MS analysis; conditions: filed as antagonist
Pseudomonas aeruginosa [26] = experiment: Inhibition of biofilm formation in Pseudomonas aeruginosa PAO1-L at 10 uM incubated for 6 to 24 hrs by SYTO9/PI staining based confocal laser scanning microscopy; assay type: functional, organism-based; conditions: time 6-24 hrs
How it was run: (§3)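 PAO1-L biofilms grown on glass coverslips in a rolling bioreactor (20 rpm) in FAB 10 mM glucose, inoculated at OD600 0.01, 30 °C for 24 h with 10 μM compound from the start. Then PBS wash and 6 or 24 h in fresh medium with 60 μg/mL ciprofloxacin, 20 μM compound, or both. LIVE/DEAD BacLight staining, CLSM; live/dead ratios against untreated.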

[27] = target: T1, Transcriptional regulator MvfR (Pseudomonas aeruginosa PA14); experiment: Antagonist activity at PqsR in Pseudomonas aeruginosa IPCD1350 clinical isolate assessed as reduction in HQNO level at 0.2 uM by LCMS/MS analysis relative to control; parameters: scale not given: the % may be the effect or the level left
Pseudomonas aeruginosa [28] = experiment: Potentiation of Ciprofloxacin-induced antibiofilm activity in Pseudomonas aeruginosa PAO1-L at 10 uM incubated for 6 to 24 hrs by SYTO9/PI staining based confocal laser scanning microscopy; assay type: functional, organism-based; conditions: time 6-24 hrs; how it was run: as §3
[29] = target: T1, Transcriptional regulator MvfR (Pseudomonas aeruginosa PA14); experiment: Antagonist activity at PqsR in Pseudomonas aeruginosa IPCD1331 clinical isolate assessed as reduction in HQNO level at 0.2 uM by LCMS/MS analysis relative to control; parameters: scale not given: the % may be the effect or the level left
[30] = target: T1, Transcriptional regulator MvfR (Pseudomonas aeruginosa PA14); experiment: Antagonist activity at PqsR in Pseudomonas aeruginosa LESB58 clinical isolate assessed as reduction in HQNO level at 0.2 uM by LCMS/MS analysis relative to control; parameters: scale not given: the % may be the effect or the level left
Pseudomonas aeruginosa [31] = experiment: Potentiation of Tobramycin-induced antibiofilm activity in Pseudomonas aeruginosa PAO1-L at 1 uM preincubated for 16 hrs followed by tobramycin addition measured for 2 to 6 hrs by PI staining based confocal laser scanning microscopy; assay type: functional, organism-based; conditions: time 18-22 hrs; how it was run: as §2
[32] = target: T1, Transcriptional regulator MvfR (Pseudomonas aeruginosa PA14); experiment: Antagonist activity at PqsR in wild-type Pseudomonas aeruginosa PAO1-L assessed as reduction in HQNO level at 0.2 uM by LCMS/MS analysis relative to control; parameters: scale not given: the % may be the effect or the level left

N#CCc1ccc(OCC(O)CNc2nc3ccc(Cl)cc3o2)cc1 (stereo not given)
inhibition (Pseudomonas aeruginosa [1]): inactive
inhibition (Pseudomonas aeruginosa [2]): inactive

N#CCc1ccc(OCC(O)CNc2nc3ccc(Cl)cc3n2C2CCC2)cc1 (stereo not given)
inhibition [3]: > 50%

N#CCc1ccc(OCC(O)CNc2nc3ccc(Cl)cc3n2C2CC2)cc1 (stereo not given)
inhibition [3]: > 50%

COCCn1c(NCC(O)COc2ccc(CC#N)cc2)nc2ccc(Cl)cc21 (stereo not given)
inhibition [3]: > 50%

CC(C)n1c(NCC(O)COc2ccc(CC#N)cc2F)nc2ccc(Cl)cc21 (stereo not given)
Activity (A549): Non-Toxic
inhibition [3]: > 50%

Cn1c(NCC(O)COc2ccc(CC#N)cc2)nc2ccc(Cl)cc21 (stereo not given)
inhibition [3]: > 50%

CN1CCC(n2c(NCC(O)COc3ccc(CC#N)cc3)nc3ccc(Cl)cc32)CC1 (stereo not given)
IC50 [4]: Not Active
IC50 [5]: Not Active

CC(C)n1c(NCC(N)COc2ccc(CC#N)cc2)nc2ccc(Cl)cc21 (stereo not given)
IC50 [4]: Not Active

Cn1c(SCC(O)COc2ccc(CC#N)cc2)nc2ccc(Cl)cc21 (stereo not given)
inhibition (Pseudomonas aeruginosa [1]): inactive
inhibition (Pseudomonas aeruginosa [2]): inactive

CCn1c(NCC(O)COc2ccc(CC#N)cc2)nc2ccc(Cl)cc21 (stereo not given)
inhibition [3]: > 50%

CN(C)CCn1c(NCC(O)COc2ccc(CC#N)cc2)nc2ccc(Cl)cc21 (stereo not given)
IC50 [4]: Not Active
IC50 [5]: Not Active

CC(C)n1c(NCC(O)COc2ccc(CC#N)cc2)nc2ccc(Cl)cc21 (stereo not given)
Activity [6]: Active
inhibition [7]: inactive
Activity [8]: Active
Activity [9]: Active
Activity [10]: Active
inhibition [11]: Active
Activity [12]: inactive
Activity [13]: Active
Activity (A549): Non-Toxic
inhibition [14]: Active
inhibition [15]: Active
inhibition [16]: Active
inhibition (Pseudomonas aeruginosa [17]): inactive
inhibition [18]: Active
Activity [19]: Active
Activity [20]: 20%
Activity [21]: 20%
inhibition [22]: Active
Activity [23]: inactive
Activity [24]: inactive
Activity [25]: Active
inhibition (Pseudomonas aeruginosa [26]): inactive
Activity [27]: 20%
Activity (Pseudomonas aeruginosa [28]): Active
Activity [29]: 20%
Activity [30]: 20%
Activity (Pseudomonas aeruginosa [31]): Active
Activity [32]: 20%

CC(C)n1c(NCC(O)COc2ccc(CC#N)c(F)c2)nc2ccc(Cl)cc21 (stereo not given)
inhibition [3]: > 50%

Cn1c(NCC(O)COc2ccc(CC#N)cc2)nc2cc(Cl)c(Cl)cc21 (stereo not given)
IC50 [4]: Not Active
IC50 [5]: Not Active

N#CCc1ccc(OCC(O)CNc2nc3ccc(Cl)cc3s2)cc1 (stereo not given)
inhibition (Pseudomonas aeruginosa [1]): inactive
inhibition (Pseudomonas aeruginosa [2]): inactive

Cn1c(NCC(O)COc2ccc(CC#N)cc2)nc2ccc(C(F)(F)F)cc21 (stereo not given)
IC50 [4]: Not Active
IC50 ([5]; read-out: IC50): 1.5 µM

Cn1c(NCC(O)COc2ccc(CC#N)cc2)nc2cc(Cl)ccc21 (stereo not given)
IC50 [4]: Not Active
IC50 [5]: Not Active

N#CCc1ccc(OCC(O)CNc2nc3ccc(Cl)cc3n2CCO)cc1 (stereo not given)
inhibition [3]: > 50%

N#CCc1ccc(OCC(O)CNc2nc3ccc(Cl)cc3n2CCOCc2ccccc2)cc1 (stereo not given)
IC50 [4]: Not Active
